High-throughput results (PubChem BioAssay)
iPSC survival up = increases survival of single human iPS cells; hiPSC single-cell survival, ATPlite luminescence; 100% = ROCK inhibitor wells, 0% = DMSO; survival enhancement, % at 20 µM; hit rate 0.044% among 360,000; AID 602274; in the data active = survival enhancement above about 18%;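 also: cells exposed to compounds for 16 hours before the ATP read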
CHOP UPR activ = apoptotic UPR (CHOP) activation; CHO-CHOP luciferase reporter, luminescence; percent of tunicamycin response over DMSO baseline; activation, % at 10 µM; hit rate 0.34% among 330,000; AID 449763;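 active = at 10 µM dose, activation of 40% or more, normalized to positive control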;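 also: 100% = tunicamycin at 10 µg/mL and 0% = DMSO alone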
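measured by = luciferase luminescence | assay system = CHO-CHOP cells, stable luciferase reporter of PERK-eIF2a-CHOP signalling | amount = 500 reporter cells seeded per well | timing = 6 h compound exposure at 37 °C after overnight seeding | controls = positive tunicamycin 10 µg/mL, negative DMSO alone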
XBP1 UPR activ = adaptive UPR (XBP1) activation; CHO-XBP1 luciferase reporter, IRE1-XBP1 UPR activation, luminescence; percent of tunicamycin response, DMSO as zero; AID 463104; activation, % at 20 µM; hit rate 0.33% among 330,000;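 active = versus positive control, 20 µM dose yields 30% or more activation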;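 also: 100% = tunicamycin at 10 µg/mL and 0% = DMSO only wells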
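Assay system: CHO-XBP1 luciferase reporter cells; Schedule: 6 h treatment, 37 °C; Detection: glow luminescence from Steady-Glo reagent; Benchmarks: high control tunicamycin 10 µg/mL final, low control DMSO vehicle only.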
CHOP inh = CHOP inhibition in unfolded protein response; CHO-K1 CHOP-promoter luciferase, tunicamycin-induced, 15-18 h; inhibition, % at 10 µM; hit rate 3.8% among 220,000; AID 2732;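 active = compounds that reduced the stress-induced luciferase reporter signal by more than about 70% of percent inhibition, limit read from the data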;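 also: 0% = tunicamycin plus vehicle and 100% = wells without tunicamycin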
H9c2 protect = modulators protecting cardiomyocytes from myocardial damage; AID 588492; hit rate 0.63% among 360,000; protection from H2O2 cell death, % at 20 µM; H9c2 cardiomyocytes, H2O2 injury protection, ATPLite, 2 h;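 active = compounds giving at least 50% protection of heart cells from peroxide-induced death in the single-dose screen, raw or plate-pattern-corrected value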;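 also: 0% = DMSO wells with peroxide and 100% = DMSO wells without peroxide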
* marks the source's active call; other numbers are inactive results. This excerpt belongs to a sample that is enriched for hits.

CN1CCN(C2=C(NS(=O)(=O)c3cccs3)C(=O)c3ccccc3C2=O)CC1 was read as iPSC survival up 0, CHOP UPR activ 4, XBP1 UPR activ -1, CHOP inh -38 and H9c2 protect -12.
Screening CC(C)NC(=O)NC(=O)CSc1nnc(COc2ccccc2Cl)o1 returned iPSC survival up -2, CHOP UPR activ 1, XBP1 UPR activ 1, CHOP inh 48 and H9c2 protect -4.
CC(OC(=O)CCc1nc2ccccc2c(=O)[nH]1)C(=O)NC1CCCC1 (stereo not given) was read as iPSC survival up 0, CHOP UPR activ 1, XBP1 UPR activ -2, CHOP inh 2 and H9c2 protect 55*.
For CCCCCCCCC(=O)N/N=C/c1cccc(Br)c1 the results were iPSC survival up 1, CHOP UPR activ -2, XBP1 UPR activ 0, CHOP inh 87* and H9c2 protect -9.
Cc1cc(Br)c(OCc2ccc(C(=O)N/N=C3\CC(=O)CC(C)(C)C3)cc2)c(Br)c1 was read as iPSC survival up 1, CHOP UPR activ 2, XBP1 UPR activ -2, CHOP inh 91* and H9c2 protect -8.
COc1ccc(-c2noc(CNS(=O)(=O)c3ccc(NC(C)=O)cc3)n2)cc1 was read as iPSC survival up 0, CHOP UPR activ -1, XBP1 UPR activ -3 and H9c2 protect 0.
Cc1nn(CC(=O)NCCCN2CC(C)CC(C)C2)c(=O)c2cccn12 (stereo not given) was read as iPSC survival up 0, CHOP UPR activ 0, XBP1 UPR activ -4 and H9c2 protect 1.
Screening Cc1ccc(-c2nc(SCC(N)=O)c(C#N)c3c2CCCC3)cc1 returned iPSC survival up -1, CHOP UPR activ 2, XBP1 UPR activ -2, CHOP inh 83* and H9c2 protect 2.
O=C(NCc1cccc(Cl)c1)c1ccc(S(=O)(=O)Nc2cccc(C(F)(F)F)c2)cc1 was read as iPSC survival up 0, CHOP UPR activ 2, XBP1 UPR activ -1, CHOP inh 90* and H9c2 protect -6.
COc1cccc(NC(=O)C2(C)CCCN(C(C)C)C2)c1 (stereo not given) was read as iPSC survival up -1 and H9c2 protect -4.
For O=C(/C=C/c1cccnc1)/C=C/c1cccnc1 the results were iPSC survival up 2, CHOP inh 97* and H9c2 protect -21.
Cn1c(NCCO)nc2c1c(=O)n(Cc1ccc(F)cc1)c(=O)n2C was read as iPSC survival up 0, CHOP UPR activ -1, XBP1 UPR activ 1 and H9c2 protect 12.
Screening COCc1c(C(=O)NCCc2ccc(OC(F)F)cc2)oc2ccccc12 returned iPSC survival up 1, CHOP UPR activ 1, XBP1 UPR activ 0 and H9c2 protect -3.
O=C(Nc1nnc(-c2ccc3c(c2)CCCC3)o1)c1ccccc1 was read as iPSC survival up 0, CHOP UPR activ -3, XBP1 UPR activ -2, CHOP inh 100* and H9c2 protect 52*.
`O=C1C=C(N2CCOCC2)c2cccc3cccc1c23` gave iPSC survival up -1 and H9c2 protect 61*.
Screening COc1cc(C(C(=O)NC2CCCC2)N(Cc2ccco2)C(=O)c2snc(C(N)=O)c2N)cc(OC)c1OC (stereo not given) returned iPSC survival up -1, CHOP UPR activ 1, XBP1 UPR activ -5 and H9c2 protect 10.
COc1ccc(-c2nn(-c3ccccc3)cc2C(=O)Nc2nccs2)cc1 was read as iPSC survival up -3, CHOP UPR activ 4, XBP1 UPR activ -2, CHOP inh 23 and H9c2 protect 59*.
Cc1c(C(=O)NCc2cccnc2)oc2ccc(S(=O)(=O)N3CC(C)CC(C)C3)cc12 (stereo not given) was read as iPSC survival up -1, CHOP UPR activ -2, XBP1 UPR activ 1, CHOP inh 102* and H9c2 protect 2.
For O=c1c2ccccc2sn1-c1ccc(S(=O)(=O)N2CCCC2)cc1 the results were iPSC survival up -1, CHOP UPR activ 9, XBP1 UPR activ -1, CHOP inh 87* and H9c2 protect -8.
Cn1cnnc1SC(C(=O)Nc1ccc(F)cc1)c1ccccc1 (stereo not given) was read as iPSC survival up -1, CHOP UPR activ -2, XBP1 UPR activ -5, CHOP inh 24 and H9c2 protect 7.
`COc1ccc(C(=O)C=CNNC(=O)c2ccc(Cl)cc2)cc1` gave iPSC survival up 0, CHOP UPR activ -1, XBP1 UPR activ -3 and H9c2 protect 43.
